The text below walks through data of ChEMBL document CHEMBL1255453, “Affinity of ceftaroline and other beta-lactams for penicillin-binding proteins from Staphylococcus aureus and Streptococcus pneumoniae” (Antimicrob Agents Chemother, 2010).

The test system of test [1] is Streptococcus pneumoniae. In words: Antibacterial activity against penicillin-resistant Streptococcus pneumoniae 2688 by macrodilution method. In kind it is functional. The method in brief:
(§1)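 CLSI broth macrodilution MICs. The S. aureus set is 5 MRSA strains (hVISA, VISA, VRSA) plus 1 MSSA. The S. pneumoniae set is 7 clonally unrelated clinical isolates, categorised by penicillin G against 2006 CLSI M100-S17 criteria (resistant ≥2 μg/ml, susceptible ≤0.06 μg/ml).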

Test [2] has as its system Streptococcus pneumoniae. Briefly: Antibacterial activity against penicillin-resistant Streptococcus pneumoniae 24 by macrodilution method. In kind it is functional. The method in brief:
as §1

For test [3], the system named is Streptococcus pneumoniae. Briefly: Antibacterial activity against penicillin-resistant Streptococcus pneumoniae 2527 by macrodilution method. In kind it is functional. The method in brief: as §1
Test [4] concerns Staphylococcus aureus. Briefly: Antibacterial activity against methicillin-, vancomycin-susceptible Staphylococcus aureus ATCC 29213 by macrodilution method. It is filed as functional. The method in brief: as §1
The subject of test [5] is Staphylococcus aureus. Briefly: Antibacterial activity against methicillin-resistant, heteroresistant vancomycin-intermediate, beta-lactamase-negative Staphylococcus aureus 873 by macrodilution method. In kind it is functional. The method in brief:
as §1

The test system of test [6] is Staphylococcus aureus. In words: Antibacterial activity against methicillin-, vancomycin-resistant, beta-lactamase-positive Staphylococcus aureus 510 by macrodilution method. It is filed as functional. The method in brief:
as §1

The test system of test [7] is Staphylococcus aureus. In words: Antibacterial activity against methicillin-resistant, vancomycin-intermediate, beta-lactamase-positive Staphylococcus aureus 1287 by macrodilution method. It is filed as functional. The method in brief: as §1
The nature of test [8]: Binding affinity to methicillin-, vancomycin-susceptible Staphylococcus aureus ATCC 29213 PBP1 by competitive binding assay. The method in brief:
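MSSA grown in brain heart infusion broth and harvested at OD600 0.3–0.4. Lysed with lysozyme, lysostaphin, DNase I, freeze-thaw and sonication; membranes collected at 100,000 × g. Membranes (100 μg protein) incubated with β-lactam 10 min at 37°C, then Bocillin FL 40 μg/ml, 15 min at 37°C. SDS-PAGE, fluorescence at 520 nm. IC50 is 50% inhibition of Bocillin FL binding; 3 membrane isolations.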

Test [9] in a line: Binding affinity to methicillin-, vancomycin-resistant, beta-lactamase-positive Staphylococcus aureus 510 PBP1 by competitive binding assay.
The nature of test [10]: Binding affinity to methicillin-resistant, vancomycin-intermediate, beta-lactamase-positive Staphylococcus aureus 1287 PBP1 by competitive binding assay.
The next test deals with T1, MecA (Staphylococcus aureus, UniProt Q7DHH4).
T1 sequence (Q7DHH4 whole entry): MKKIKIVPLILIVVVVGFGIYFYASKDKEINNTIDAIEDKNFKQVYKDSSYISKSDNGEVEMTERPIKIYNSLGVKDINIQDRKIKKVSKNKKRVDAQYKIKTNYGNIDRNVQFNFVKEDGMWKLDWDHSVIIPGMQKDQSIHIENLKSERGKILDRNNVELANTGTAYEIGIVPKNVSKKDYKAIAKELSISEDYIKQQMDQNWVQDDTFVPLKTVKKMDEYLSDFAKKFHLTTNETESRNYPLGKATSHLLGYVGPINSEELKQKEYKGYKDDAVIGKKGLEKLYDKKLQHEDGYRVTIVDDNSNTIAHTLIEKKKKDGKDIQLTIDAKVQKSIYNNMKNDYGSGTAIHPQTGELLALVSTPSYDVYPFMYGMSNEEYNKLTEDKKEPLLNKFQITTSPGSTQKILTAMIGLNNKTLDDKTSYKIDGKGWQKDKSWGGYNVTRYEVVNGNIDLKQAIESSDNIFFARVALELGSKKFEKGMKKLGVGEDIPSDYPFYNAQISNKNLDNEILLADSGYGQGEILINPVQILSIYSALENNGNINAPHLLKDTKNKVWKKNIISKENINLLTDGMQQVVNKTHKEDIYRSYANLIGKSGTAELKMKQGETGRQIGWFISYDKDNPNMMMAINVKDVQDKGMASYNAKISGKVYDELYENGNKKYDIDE
In words: Binding affinity to methicillin-, linezolid-resistant, vancomycin-intermediate, beta-lactamase-positive Staphylococcus aureus 2149A PBP2a by competitive binding assay. The method in brief:
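MRSA grown in brain heart infusion and harvested in exponential phase (OD600 0.3–0.4). Membranes prepared by lysozyme/lysostaphin/DNase, freeze-thaw and sonication, then ultracentrifugation. Membranes preincubated with clavulanic acid 1 mg/ml to saturate PBPs other than PBP2a. Then β-lactam 10 min at 37°C and Bocillin FL 40 μg/ml, 15 min at 37°C. SDS-PAGE fluorescence; IC50 = 50% inhibition of Bocillin FL binding; 3 isolations.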

A short description of test [11]: Binding affinity to methicillin-, vancomycin-resistant, beta-lactamase-positive Staphylococcus aureus 510 PBP3 by competitive binding assay.
A short description of test [12]: Binding affinity to methicillin-, vancomycin-susceptible Staphylococcus aureus ATCC 29213 PBP4 by competitive binding assay. The method in brief:
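S. aureus grown in brain heart infusion broth and harvested at OD600 0.3 to 0.4. Membranes were prepared by lysozyme/lysostaphin/DNase I treatment, freeze-thaw, sonication and ultracentrifugation. Membranes (100 μg total protein) were preincubated with β-lactam for 10 min at 37°C, then labeled with 40 μg/ml Bocillin FL for 15 min at 37°C. SDS-PAGE with fluorescence imaging at 520 nm. IC50 is 50% inhibition of Bocillin FL binding; 3 membrane isolations.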

Test [13] in a line: Binding affinity to methicillin-, vancomycin-resistant, beta-lactamase-positive Staphylococcus aureus 510 PBP4 by competitive binding assay.
The nature of test [14]: Binding affinity to methicillin-resistant, vancomycin-intermediate, beta-lactamase-positive Staphylococcus aureus 1287 PBP4 by competitive binding assay.
Test [15] can be described thus: Binding affinity to against penicillin-susceptible Streptococcus pneumoniae 1076 PBP1B by competitive binding assay. The method in brief:
(§2)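 Whole pneumococcal cells grown to OD600 0.3 in Todd-Hewitt broth with 0.5% yeast extract, resuspended in 50 mM NaPO4 pH 7.0. Cells (10^8–5 × 10^8 CFU/ml) incubated with β-lactam 10 min at 37°C, then Bocillin FL 10 μg/ml, 15 min at 37°C. SDS-PAGE, 520 nm fluorescence; IC50 = 50% inhibition of Bocillin FL binding; 2 experiments.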

The nature of test [16]: Binding affinity to against penicillin-susceptible Streptococcus pneumoniae 1076 PBP3 by competitive binding assay. The method in brief:
as §2

The nature of test [17]: Binding affinity to penicillin-resistant Streptococcus pneumoniae 3413 PBP3 by competitive binding assay. The method in brief:
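Whole pneumococcal cells were grown to OD600 0.3 in Todd-Hewitt broth plus 0.5% yeast extract, then resuspended in 50 mM NaPO4, pH 7.0. Cells at 10^8 to 5 × 10^8 CFU/ml were exposed to β-lactam for 10 min at 37°C, alongside a reference without drug. They were then labeled with 10 μg/ml Bocillin FL for 15 min at 37°C. Proteins were resolved by SDS-PAGE and fluorescence read at 520 nm. IC50 was taken as 50% inhibition of Bocillin FL binding, from 2 experiments.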

SMILES strings stand for the structures. Values after ≈ are worked out from the molar mass of the structure shown.

A word on the MIC: it is the lowest concentration that inhibits growth of the organism. Read a low MIC as inhibition by little substance. One may read the IC50 as the concentration at which inhibition is half-maximal. Lower therefore signals higher potency. On to `CC1(C)S[C@@H]2[C@H](NC(=O)Cc3ccccc3)C(=O)N2[C@H]1C(=O)O` [PENICILLIN G], for which the MIC against Streptococcus pneumoniae [1] is 8 µg/mL (≈ 23.9 µM); in the test on Streptococcus pneumoniae [2], 4 µg/mL (≈ 12 µM); with Streptococcus pneumoniae [3], 2 µg/mL (≈ 5.98 µM); in the test on Staphylococcus aureus [4], 1 µg/mL (≈ 2.99 µM); against Staphylococcus aureus [5] it was 8 µg/mL (≈ 23.9 µM); against Staphylococcus aureus [6], 32 µg/mL (≈ 95.7 µM). This compound also came in with an MIC in the test with Staphylococcus aureus [7] of 32 µg/mL (≈ 95.7 µM). For the same compound, the IC50 is 4 µg/mL (≈ 12 µM) in [8]; 128 µg/mL (≈ 383 µM) in test [9]; 4 µg/mL (≈ 12 µM) in [10]; 5.98 µM at MecA; 4 µg/mL (≈ 12 µM) in test [11]; over 8 µg/mL in test [12]. For the same compound, the values for the IC50 in [13] and in [14] were 64 µg/mL (≈ 191 µM) and 4 µg/mL (≈ 12 µM), respectively.

Regarding `CO/N=C(\C(=O)N[C@@H]1C(=O)N2C(C(=O)O)=C(COC(C)=O)CS[C@H]12)c1csc(N)n1` [CEFOTAXIME], the MIC against Streptococcus pneumoniae [1] is 16 µg/mL (≈ 35.1 µM); in the test on Streptococcus pneumoniae [2] it was 1 µg/mL (≈ 2.2 µM); with Streptococcus pneumoniae [3], 0.015 µg/mL (≈ 0.0329 µM); with Staphylococcus aureus [4], 2 µg/mL (≈ 4.39 µM); against Staphylococcus aureus [5], over 64 µg/mL; in the test on Staphylococcus aureus [6], over 64 µg/mL. Besides, the MIC in the test with Staphylococcus aureus [7] was 4 µg/mL (≈ 8.78 µM). For the same compound, the IC50 in test [8] is 0.25 µg/mL (≈ 0.549 µM); in [9] it was 0.5 µg/mL (≈ 1.1 µM); in test [10] it was 1 µg/mL (≈ 2.2 µM); on MecA, over 281 µM; in test [11], 0.25 µg/mL (≈ 0.549 µM); in [12] it was over 8 µg/mL. For the same compound, the IC50 in test [13] is over 128 µg/mL; in test [14], over 128 µg/mL; in [15], 0.25 µg/mL (≈ 0.549 µM); in test [16] it was 0.1 µg/mL (≈ 0.22 µM); in test [17], 0.1 µg/mL (≈ 0.22 µM).

As to `CO/N=C(\C(=O)N[C@@H]1C(=O)N2C(C(=O)O)=C(CSc3nc(=O)c(O)nn3C)CS[C@H]12)c1csc(N)n1` [CEFTRIAXONE], the MIC with Streptococcus pneumoniae [1] was 8 µg/mL (≈ 14.4 µM); in the test on Streptococcus pneumoniae [2], 2 µg/mL (≈ 3.61 µM); against Streptococcus pneumoniae [3] it was 0.03 µg/mL (≈ 0.0541 µM); against Staphylococcus aureus [4], 2 µg/mL (≈ 3.61 µM); against Staphylococcus aureus [5], over 64 µg/mL; with Staphylococcus aureus [6] it was over 64 µg/mL. The same compound returned an MIC in the test with Staphylococcus aureus [7] of 8 µg/mL (≈ 14.4 µM). For the same compound, the IC50 in [8] is 0.25 µg/mL (≈ 0.451 µM); in [9], 0.5 µg/mL (≈ 0.902 µM); in test [10], 1 µg/mL (≈ 1.8 µM); at MecA, 3.61 µM; in [11], 0.25 µg/mL (≈ 0.451 µM); in test [12], over 8 µg/mL. In addition, the IC50 in test [13] was over 128 µg/mL; in test [14] it was over 128 µg/mL; in [15], 0.1 µg/mL (≈ 0.18 µM); in test [16] it was 0.1 µg/mL (≈ 0.18 µM); in test [17], 0.25 µg/mL (≈ 0.451 µM).
